From ChEMBL document CHEMBL4261631, “Synthetic thiosemicarbazones as a new class of Mycobacterium tuberculosis protein tyrosine phosphatase A inhibitors” (Bioorg Med Chem, 2018)

Columns and labels:
[1] = target: T1, Low molecular weight protein-tyrosine phosphatase A (Mycobacterium tuberculosis) (UniProt P9WIA1); assay: Inhibition of recombinant Mycobacterium tuberculosis PtpA at 25 uM using p-nitrophenyl phosphate as substrate preincubated for 10 mins followed by substrate addition and measured every minute for 10 mins by UV-VIS spectrophotometric analysis
T1 sequence (whole entry): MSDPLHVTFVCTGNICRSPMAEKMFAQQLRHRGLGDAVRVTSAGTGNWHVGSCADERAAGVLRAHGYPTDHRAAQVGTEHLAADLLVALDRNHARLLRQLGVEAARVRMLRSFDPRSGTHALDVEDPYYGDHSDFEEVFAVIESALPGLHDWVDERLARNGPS
Outline: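 Single-point screen at 25 µM final (from 1 mM DMSO stock, 2.5% DMSO final). 50 nM recombinant Mtb PtpA in 20 mM imidazole pH 7.0, premixed with compound 10 min at 37 °C. Reaction started with 10 mM pNPP. A410 read each min for 10 min at 37 °C. Residual activity from absorbance difference 7 min minus 2 min versus no-inhibitor wells. Triplicate.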

[2] = target: T2, Low molecular weight protein-tyrosine phosphatase A (Mycobacterium tuberculosis, UniProt P9WIA1); assay: Inhibition of recombinant Mycobacterium tuberculosis PtpA using p-nitrophenyl phosphate as substrate preincubated for 10 mins followed by substrate addition and measured every minute for 10 mins by UV-VIS spectrophotometric analysis
T2 sequence (P9WIA1 whole entry): T1 sequence (whole entry)
Outline: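 Recombinant Mtb PtpA at 50 nM in 20 mM imidazole pH 7.0, premixed with inhibitor (0.5–50 µM, DMSO ≤4% v/v) 10 min at 37 °C. Started with 10 mM pNPP. A410 read each min for 10 min at 37 °C. Residual activity from 7 min minus 2 min absorbance versus no-inhibitor wells. IC50 by linear regression of % inhibition versus concentration. Triplicate, mean ± SD of three experiments.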

[3] = target: T3, Phosphotyrosine protein phosphatase (Mycobacterium tuberculosis, UniProt A0A045ISB3); assay: Inhibition of recombinant Mycobacterium tuberculosis PtpB using p-nitrophenyl phosphate as substrate preincubated for 10 mins followed by substrate addition and measured every minute for 10 mins by UV-VIS spectrophotometric analysis
T3 sequence (A0A045ISB3 whole entry): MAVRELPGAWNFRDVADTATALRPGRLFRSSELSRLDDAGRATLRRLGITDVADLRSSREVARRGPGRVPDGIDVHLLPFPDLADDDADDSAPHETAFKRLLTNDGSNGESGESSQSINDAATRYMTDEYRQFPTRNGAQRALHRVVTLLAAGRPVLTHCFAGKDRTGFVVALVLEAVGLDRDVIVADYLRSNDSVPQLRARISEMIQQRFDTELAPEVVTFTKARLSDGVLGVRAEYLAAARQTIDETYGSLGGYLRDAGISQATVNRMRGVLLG
Outline: (§1)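 Recombinant PTP at PtpB 50 nM, LYP 169 nM, PTP-PEST 205 nM or PTP1B 38 nM, in 20 mM imidazole pH 7.0. Inhibitor (0.5–50 µM, DMSO ≤4% v/v) premixed with enzyme 10 min at 37 °C. Started with 10 mM pNPP. A410 each min for 10 min. Activity from 7 min minus 2 min. IC50 by linear regression. Triplicate.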

[4] = target: Tyrosine-protein phosphatase YopH (Yersinia enterocolitica, UniProt P15273); assay: Inhibition of recombinant Yersinia enterocolitica YopH using p-nitrophenyl phosphate as substrate preincubated for 10 mins followed by substrate addition and measured every minute for 10 mins by UV-VIS spectrophotometric analysis
Chain of Tyrosine-protein phosphatase YopH (P15273 whole entry): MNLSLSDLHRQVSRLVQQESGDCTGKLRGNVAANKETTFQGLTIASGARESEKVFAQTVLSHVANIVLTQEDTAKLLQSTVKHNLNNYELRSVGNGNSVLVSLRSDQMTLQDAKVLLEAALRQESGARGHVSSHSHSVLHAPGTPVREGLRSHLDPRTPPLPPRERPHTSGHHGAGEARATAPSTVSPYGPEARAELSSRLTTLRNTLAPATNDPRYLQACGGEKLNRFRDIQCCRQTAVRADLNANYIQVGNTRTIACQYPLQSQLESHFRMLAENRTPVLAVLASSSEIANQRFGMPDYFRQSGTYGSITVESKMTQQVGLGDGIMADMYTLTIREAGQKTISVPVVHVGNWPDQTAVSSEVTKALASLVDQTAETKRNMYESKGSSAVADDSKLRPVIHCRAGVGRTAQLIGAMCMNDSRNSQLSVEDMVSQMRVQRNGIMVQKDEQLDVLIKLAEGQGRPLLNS

[5] = target: T4, Tyrosine-protein phosphatase non-receptor type 22 (Homo sapiens, UniProt Q9Y2R2); assay: Inhibition of recombinant human LYP using p-nitrophenyl phosphate as substrate preincubated for 10 mins followed by substrate addition and measured every minute for 10 mins by UV-VIS spectrophotometric analysis; outline: as §1
T4 sequence (Q9Y2R2 whole entry): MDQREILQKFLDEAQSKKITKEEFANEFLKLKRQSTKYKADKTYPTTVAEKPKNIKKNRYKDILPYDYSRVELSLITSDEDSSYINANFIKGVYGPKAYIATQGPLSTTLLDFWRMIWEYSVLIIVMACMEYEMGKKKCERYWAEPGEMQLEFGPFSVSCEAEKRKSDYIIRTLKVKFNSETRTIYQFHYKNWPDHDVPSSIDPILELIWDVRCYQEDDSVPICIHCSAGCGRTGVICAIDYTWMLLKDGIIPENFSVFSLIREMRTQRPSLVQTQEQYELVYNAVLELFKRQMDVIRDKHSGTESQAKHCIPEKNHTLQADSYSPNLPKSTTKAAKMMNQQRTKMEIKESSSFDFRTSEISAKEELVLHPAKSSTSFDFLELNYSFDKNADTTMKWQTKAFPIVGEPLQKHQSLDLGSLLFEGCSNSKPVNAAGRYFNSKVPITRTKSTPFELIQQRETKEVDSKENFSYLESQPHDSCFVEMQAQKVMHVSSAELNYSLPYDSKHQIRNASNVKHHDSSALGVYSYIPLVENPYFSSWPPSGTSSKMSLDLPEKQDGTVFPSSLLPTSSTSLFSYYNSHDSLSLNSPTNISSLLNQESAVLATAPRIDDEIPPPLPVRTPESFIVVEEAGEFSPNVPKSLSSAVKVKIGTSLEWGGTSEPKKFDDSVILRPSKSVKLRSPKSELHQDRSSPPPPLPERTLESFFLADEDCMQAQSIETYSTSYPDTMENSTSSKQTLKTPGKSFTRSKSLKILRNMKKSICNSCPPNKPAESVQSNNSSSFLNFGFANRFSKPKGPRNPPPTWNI

[6] = system: Mycobacterium tuberculosis; assay: Selectivity index, ratio of IC50 for recombinant Mycobacterium tuberculosis PtpB to IC50 for recombinant Mycobacterium tuberculosis PtpA
Outline: (§2)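 Selectivity index calculated as IC50 for PtpB, LYP, PTP-PEST or PTP1B divided by IC50 for PtpA. Both IC50 values come from pNPP hydrolysis at 37 °C with 10 min enzyme–inhibitor premix and A410 readout, using 0.5–50 µM inhibitor.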

[7] = Selectivity index, ratio of IC50 for recombinant human Ptp1B to IC50 for recombinant Mycobacterium tuberculosis PtpA; outline: as §2
[8] = Selectivity index, ratio of IC50 for recombinant Yersinia enterocolitica YopH to IC50 for recombinant Mycobacterium tuberculosis PtpA
[9] = Selectivity index, ratio of IC50 for recombinant human PTP-PEST to IC50 for recombinant Mycobacterium tuberculosis PtpA; outline: as §2
[10] = Selectivity index, ratio of IC50 for recombinant human LYP to IC50 for recombinant Mycobacterium tuberculosis PtpA; outline: as §2
[11] = target: T2, Low molecular weight protein-tyrosine phosphatase A; assay: Non-competitive inhibition of Mycobacterium tuberculosis PtpA using p-nitrophenyl phosphate as substrate by Michaelis-Menten plot analysis
Outline: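 Mtb PtpA-catalysed pNPP hydrolysis with pNPP varied 0.2–20 mM at each of three inhibitor concentrations. Rates expressed as specific activity (µmol pNPP min-1 mg-1). Vmax and Km fitted to Michaelis–Menten equation. Ki from non-linear fits to competitive or non-competitive inhibition equation, at least three independent experiments.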

Row | Compound | inhibition [1] | IC50 [2] | IC50 [3] | IC50 [4] | IC50 [5] | Ratio IC50 [6] | Ratio IC50 [7] | Ratio IC50 [8] | Ratio IC50 [9] | Ratio IC50 [10] | Ki [11]
1 | O=[N+]([O-])c1ccc(/C=N/NC(=S)Nc2cccc3ccccc23)cc1 | 77.7% | 9.5 µM | 18.4 µM | 7.1 µM | > 50 µM | 1.9 | 1.8 | 0.7 | > 5.3 | > 5.3 | 1.2 µM
2 | FC(F)(F)c1ccc(Cl)c(-c2ccc(/C=N/NC(=S)Nc3cccc4ccccc34)o2)c1 | 86.7% | 2.9 µM | 6.2 µM | 2.6 µM | > 50 µM | 2.1 | 3.2 | 0.9 | 5.4 | > 10.3 | 1.7 µM
3 | Cc1ccc(NC(=S)N/N=C/c2ccc(-c3cc(C(F)(F)F)ccc3Cl)o2)cc1 | 66% | 9.1 µM | 30.3 µM | 6.9 µM | > 50 µM | 3.3 | 4.2 | 0.8 | > 5.5 | > 5.5 | 
4 | S=C(N/N=C/c1ccc(-c2ccccc2)cc1)Nc1cccc2ccccc12 | 79.7% | 7.4 µM | 17.6 µM | 6.5 µM | > 50 µM | 2.4 | > 6.8 | 0.9 | > 6.8 | > 6.8 | 5.6 µM
